# Bioassay records: PubChem BioAssay, Broad Institute
# miR122 inh – inhibitors of miR-122 in Huh7 cells | activation (reporter increase), % at 12.5 µM | AID 602342 | actives 0.3% (n = 340,000) | Huh7 miR-122 Renilla luciferase sensor, 48 h; neutral wells = 0, positive control = 100;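 active = mean replicate activation score at least 90 and every replicate individually at or above 90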;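 also: higher luciferase means less miR-122 activity so hits act as miR-122 inhibitors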
# LANA DNA inh – KSHV C-LANA DNA binding inhibition. MBP-C-LANA/FAM-LBS DNA binding, fluorescence polarization. actives 0.078% (n = 340,000). inhibition, % at 9 µM;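 active = highest replicate inhibition at or above 60% at 9 µM, even if other replicates fall short; inactive = all replicates below 60% inhibition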;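 also: 0% = neutral control wells and 100% = 4 µM acridine orange control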
# CAL PDZ FP-1 – inhibitors of human CAL PDZ peptide binding; AID 602252; inhibition, % at 24.9 µM; Q9HD26; actives 0.92% (n = 300,000); purified CAL PDZ, TMR-peptide fluorescence polarization, 1 h;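 active = mean inhibition of at least 30% with at least half of replicates also reaching 30%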;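 also: 0% = DMSO neutral control and 100% = excess unlabeled competitor peptide PRC23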
# CAL PDZ FP-2 – human CAL PDZ-peptide interaction inhibition; Q9HD26; purified CAL PDZ, TMR-peptide fluorescence polarization, 1 h; inhibition, % at 20 µM; actives 0.02% (n = 330,000); AID 504414;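 active = highest replicate inhibition of at least 40%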;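 also: plate controls were DMSO neutral control wells for no effect and unlabeled competitor peptide control wells for full effect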
#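 material = purified tagged CAL PDZ domain construct (CerCALP) | buffer or medium = sodium phosphate/NaCl buffer pH 7.4 with TCEP, IgG, Thesit | reagent = TMR-labelled reporter peptide T*-PRC34 bound in PDZ groove | incubation = 1 h room-temperature incubation prior to read | measured by = fluorescence polarization (mP) | evaluation = percent inhibition from loss of millipolarization | control set = unlabelled peptide and DMSO controls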
# Keap1 Nrf2 FP – inhibitors of human Keap1-Nrf2 protein-protein interaction; AID 504523; Keap1 Kelch-Nrf2 peptide fluorescence polarization, 1536-well; inhibition, % at 9.4 µM; actives 0.15% (n = 340,000); Q14145; in the data active = inhibition above about 12%;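 also: human Keap1 Kelch domain with fluorescein labeled Nrf2 9mer peptide probe; 0% = neutral control wells and 100% = peptide positive control; higher means more block of Keap1 binding to Nrf2 peptide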
# Target sequence (Q14145 whole entry, looked up, the tested form may be a part): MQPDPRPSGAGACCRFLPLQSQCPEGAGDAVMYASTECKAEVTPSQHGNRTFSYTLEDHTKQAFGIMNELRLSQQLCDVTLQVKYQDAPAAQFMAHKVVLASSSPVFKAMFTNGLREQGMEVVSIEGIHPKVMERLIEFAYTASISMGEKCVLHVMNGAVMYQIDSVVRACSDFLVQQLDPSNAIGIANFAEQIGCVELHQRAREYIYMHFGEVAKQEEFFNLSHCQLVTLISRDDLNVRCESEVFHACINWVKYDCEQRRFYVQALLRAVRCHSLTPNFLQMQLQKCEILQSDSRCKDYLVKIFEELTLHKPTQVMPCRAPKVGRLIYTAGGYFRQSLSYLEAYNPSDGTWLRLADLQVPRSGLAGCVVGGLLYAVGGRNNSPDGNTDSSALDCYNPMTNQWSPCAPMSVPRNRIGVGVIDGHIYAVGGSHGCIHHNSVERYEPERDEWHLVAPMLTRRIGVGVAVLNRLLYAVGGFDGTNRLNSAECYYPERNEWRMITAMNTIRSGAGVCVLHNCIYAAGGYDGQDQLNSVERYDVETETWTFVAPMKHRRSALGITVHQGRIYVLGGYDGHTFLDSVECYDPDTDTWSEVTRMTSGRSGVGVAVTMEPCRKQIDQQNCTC
# Keap1 TSA – binders of human Keap1 Kelch domain; shares compounds with Keap1 Nrf2 FP; Keap1 Kelch thermal shift, delta Tm; active compounds read high; max delta Tm, degrees C; AID 651823; actives 8% (n = 400); in the data active = max delta Tm above about 0.48 degrees C
# Dye-only ctr – dye artifact in Keap1 thermal shift counter-screen. shares compounds with Keap1 Nrf2 FP. Sypro Orange dye-only thermal melt, no protein, delta Tm; top dose 26 µM. delta Tm, degrees C (no concentration beside the values). 140 tested, under 10 active;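 active = at highest dose tested, delta Tm positive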
# * = called active by the depositor; nt = not tested or not shown; [ ] = dose if it differs, or a comment. Most compounds without a hit are left out; they make up all but 1.1% or so of the library.
SMILES,miR122 inh,LANA DNA inh,CAL PDZ FP-1,CAL PDZ FP-2,Keap1 Nrf2 FP,Keap1 TSA,others
C[C@@H]1CCCCO[C@@H](CN(C)C(=O)Nc2ccc(C(F)(F)F)cc2)[C@@H](C)CN([C@@H](C)CO)C(=O)c2cc(N(C)C)ccc2O1,9[16.7 µM],nt,nt,nt,nt,nt,
COc1n[nH]c(C(=O)NCc2ccccc2)c1[N+](=O)[O-],2,1,0,-1,-2,nt,
C[C@@H]1CN([C@H](C)CO)C(=O)c2cc(C#CCN(C)C)cnc2O[C@H]1CN(C)C(=O)CN1CCOCC1,-1[16.7 µM],nt,nt,nt,nt,nt,
COc1ccc(C2N3CC4(C)CN2CC(C)(C3)C4O)cc1 (configuration not stated),nt,2,-3,0,20*,-0.16,
CC1(C)CC(NC(=O)C2CCN(S(=O)(=O)c3ccccc3C(F)(F)F)CC2)CC(C)(C)N1,-2,-2,-2,1,-5,nt,
COc1ccc(N=Nc2nc3cc(Br)c(Br)cc3n2C)c(OC)c1,10,24,-1,-2,13*,0.04,
C[C@H]1CN([C@@H](C)CO)C(=O)Cc2cc(NC(=O)Nc3ccccc3)ccc2O[C@@H]1CN(C)Cc1ccc(C(=O)O)cc1,-2[16.7 µM],nt,nt,nt,nt,nt,
O=C(OCCN1C(=O)c2ccccc2C1=O)c1cc(S(=O)(=O)N2CCOCC2)ccc1Cl,4,-1,-3,-1,2,nt,
C[C@H]1CCCCO[C@@H](CN(C)C(=O)Nc2ccccc2)[C@@H](C)CN([C@@H](C)CO)C(=O)c2cc(NC(=O)Nc3cccc4ccccc34)ccc2O1,-3[16.7 µM],nt,nt,nt,nt,nt,
CC(Oc1ccccc1)C(=O)NCc1cccnc1 (configuration not stated),nt,0,-1,-2,0,nt,
COc1cccc(C2=CC(c3cccs3)n3nnnc3N2)c1 (configuration not stated),20,32,-2,0,15*,-0.13,
Cc1sc2ccccc2[n+]1CC(=O)c1ccccc1,4,11,nt,-1,22*,-0.12,
COc1ccc(NC(=O)Nc2cccc3c2O[C@@H](CN(C)S(=O)(=O)c2ccc(Cl)cc2)[C@H](C)CN([C@@H](C)CO)C3=O)cc1,3[16.7 µM],nt,nt,nt,nt,nt,
CNc1ccc2c3c(cccc13)C(=O)N(C)C2=O,nt,109*,-1,3,109*,0,
O=S(=O)(Nc1ncccn1)c1ccc(NC(=S)NCc2cccnc2)cc1,-7,1,0,-3,17*,-0.18,
CN(C)CCNC(=O)c1c(NC(=O)c2ccccc2)sc2c1CCCC2,-7,nt,nt,-1,17*,-0.15,
CC1(C)CC(=O)C2=C(C1)OC(N)=C(C#N)C2c1cc2c(cc1[N+](=O)[O-])OCO2 (configuration not stated),nt,22,-2,-1,15*,-0.01,Dye-only ctr=-21
C=CCOc1ccc(C2OC34CCCCC3C(C#N)(C#N)C2(C#N)C(=N)O4)cc1 (configuration not stated),-2,36,4,0,11*,-0.08,Dye-only ctr=-27
Cc1ccc(COC(=O)c2nn(C)c(=O)c3ccccc23)cc1,nt,-5,-1,0,4,nt,
O=c1[nH]c2c(s1)C=Nc1ccccc1N2,5,54,-3,1,38*,-0.04,Dye-only ctr=-20
O=C(NNC(=O)c1ccc(Br)o1)c1csc(N2CCOCC2)n1,-8,27,nt,0,46*,-0.12,Dye-only ctr=-24
O=C(C[C@H]1CC[C@H]2[C@@H](COC[C@H](O)CN2Cc2ccc3c(c2)OCO3)O1)N1CCCCC1,4[16.7 µM],nt,nt,nt,nt,nt,
CCOc1cc(S(=O)(=O)NC2CCCCC2)ccc1F,37,0,-1,0,3,nt,
CC(=O)C1C(c2ccc(F)cc2)c2c(noc2C)CC1(C)O (configuration not stated),-7,26,nt,1,50*,-0.15,
Cc1ccc(C(C)C)c(OCCn2ccnc2C)c1,5,7,-4,1,-3,nt,
SMILES,miR122 inh,LANA DNA inh,CAL PDZ FP-1,CAL PDZ FP-2,Keap1 Nrf2 FP,Keap1 TSA,others
Cc1ccc(NC(=O)Nc2ccc3c(c2)C(=O)N(C)[C@H]2CC[C@H](CC(=O)O)O[C@@H]2CO3)cc1,-1[16.7 µM],nt,nt,nt,nt,nt,
CCOc1ccc(C(=O)COC(=O)c2nn(CC)c(=O)c3ccccc23)cc1,-8,11,nt,-2,21*,-0.09,
C[C@@H]1CN([C@H](C)CO)C(=O)c2cc(NC(=O)NC3CCCCC3)ccc2O[C@H]1CN(C)Cc1ccc(C(=O)O)cc1,7[16.7 µM],nt,nt,nt,nt,nt,
CCCc1cc(C(=O)N2CCCC(Cc3cccc(Cl)c3)(C(=O)OCC)C2)n(C)n1 (configuration not stated),-5,1,-2,1,2,nt,
Cc1cc[n+](-c2[nH]c(=O)sc2/C=N/NC([S-])=Nc2ccccc2)cc1C,-1,48,-7,0,32*,0.02,
O=C(COC(=O)c1ccc([N+](=O)[O-])s1)Nc1cccc(S(=O)(=O)NC2=NCCCCC2)c1,nt,6,0,1,53*,-0.13,
COC(=O)c1[nH]c2ccc(C)cc2c1NC(=O)CN1CCCc2ccccc21,4,1,2,0,-8,nt,
COc1ccc(NC(=O)Nc2ccc3c(c2)C(=O)N([C@H](C)CO)C[C@H](C)[C@@H](CN(C)C(=O)Nc2ccc(F)cc2)OCCCC[C@@H](C)O3)cc1,14[16.7 µM],nt,nt,nt,nt,nt,
O=C(Nc1ccccc1F)N1C[C@@H]2[C@H](c3ccccc31)[C@H](CO)N2C(=O)C1CCCC1,30[16.7 µM],nt,nt,nt,nt,nt,
C[C@@H]1CN([C@@H](C)CO)C(=O)c2cc(NC(=O)Cc3ccccc3)ccc2O[C@H]1CN(C)S(=O)(=O)c1ccc(Cl)cc1,-6[16.7 µM],nt,nt,nt,nt,nt,
C[C@@H]1CN([C@H](C)CO)C(=O)c2cc(C#CC3(O)CCCC3)cnc2O[C@@H]1CN(C)Cc1ccccc1,-1[16.7 µM],nt,nt,nt,nt,nt,
COCC#Cc1cnc2c(c1)C(=O)N([C@@H](C)CO)C[C@H](C)[C@@H](CN(C)C(=O)c1cccc(F)c1)O2,-2[16.7 µM],nt,nt,nt,nt,nt,
COC(=O)c1cccc(NC(=O)NC(=O)c2ccc(Cl)cc2)c1,2,27,nt,-1,44*,-0.01,
COc1cc(/C=C/C(=O)OCC(=O)c2ccc3c(c2)NC(=O)CO3)ccc1OC(F)F,2,11,nt,0,21*,-0.12,Dye-only ctr=-26
O=C(O)c1cc(N2C(=O)C=CC2=O)cc(N2C(=O)C=CC2=O)c1,-2,98*,-6,1,33*,0.27,Dye-only ctr=-27
CCn1nc(-c2ccccc2)c2nc3ccccc3nc21,-5,74,-4,0,42*,-0.07,Dye-only ctr=-28
CCC1OC2(C)OC(=N)C1(C#N)C(C#N)(C#N)C2c1ccccc1 (configuration not stated),nt,63*,-4,-1,31*,-0.08,Dye-only ctr=-22
O=C(C1CCC1)N1C[C@H]2[C@@H](c3ccccc31)[C@@H](CO)N2C(=O)c1ccccc1,10[16.7 µM],nt,nt,nt,nt,nt,
CCOC(=O)C1=C(C)NC(C)=C(C(=O)OCC)C1c1ccc([N+](=O)[O-])s1,-5,20,nt,0,39*,-0.11,
